ChEMBL document CHEMBL4049456, “Identification of 4-(Aminomethyl)-6-(trifluoromethyl)-2-(phenoxy)pyridine Derivatives as Potent, Selective, and Orally Efficacious Inhibitors of the Copper-Dependent Amine Oxidase, Lysyl Oxidase-Like 2 (LOXL2)” (J Med Chem, 2017)

Tests used:
Lysyl oxidase homolog 2 [1] = target: T1, Lysyl oxidase homolog 2 (Mus musculus, UniProt P58022); test: (§1) Inhibition of recombinant mouse LOXL2 expressed in mouse whole blood assessed as reduction of H2O2 production from oxidative deamination of DAP preincubated for 2 hrs followed by substrate addition measured every 2 mins for 1 hr by amplex red reagent-based fluorescence assay
T1 sequence (P58022 whole entry): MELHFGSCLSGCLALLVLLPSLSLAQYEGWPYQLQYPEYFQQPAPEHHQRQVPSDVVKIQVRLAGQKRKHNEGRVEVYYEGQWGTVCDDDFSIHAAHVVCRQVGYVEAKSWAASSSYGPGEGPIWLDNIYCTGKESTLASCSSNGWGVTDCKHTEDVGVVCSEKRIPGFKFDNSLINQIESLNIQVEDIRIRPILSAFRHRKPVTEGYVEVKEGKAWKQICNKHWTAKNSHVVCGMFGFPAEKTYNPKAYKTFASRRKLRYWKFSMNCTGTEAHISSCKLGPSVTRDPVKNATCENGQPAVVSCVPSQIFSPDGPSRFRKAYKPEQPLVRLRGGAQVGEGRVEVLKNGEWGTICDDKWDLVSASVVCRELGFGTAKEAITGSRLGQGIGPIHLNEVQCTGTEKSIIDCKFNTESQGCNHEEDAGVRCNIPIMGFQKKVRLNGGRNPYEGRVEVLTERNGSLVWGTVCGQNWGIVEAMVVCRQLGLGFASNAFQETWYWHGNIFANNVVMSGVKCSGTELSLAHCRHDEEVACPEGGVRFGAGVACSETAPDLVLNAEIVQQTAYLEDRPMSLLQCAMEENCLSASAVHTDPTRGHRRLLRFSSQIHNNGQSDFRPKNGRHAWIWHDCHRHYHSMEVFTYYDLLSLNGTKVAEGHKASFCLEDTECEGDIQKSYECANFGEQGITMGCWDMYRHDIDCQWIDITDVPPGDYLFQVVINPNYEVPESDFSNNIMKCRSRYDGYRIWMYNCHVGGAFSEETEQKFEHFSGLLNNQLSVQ

[2] = target: T2, Lysyl oxidase homolog 2 (Mus musculus) (UniProt P58022); test: as §1
T2 sequence (whole entry): T1 sequence (P58022 whole entry)

[3] = target: T3, Lysyl oxidase homolog 2 (Homo sapiens) (UniProt Q9Y4K0); test: Irreversible inhibition of human LOXL2 assessed as catalytic activity preincubated for 2 hrs followed by substrate addition measured every 2 mins for 1 hr by amplex red reagent-based fluorescence assay relative to control; set-up: concentration or dose not given beside the values
T3 sequence (whole entry): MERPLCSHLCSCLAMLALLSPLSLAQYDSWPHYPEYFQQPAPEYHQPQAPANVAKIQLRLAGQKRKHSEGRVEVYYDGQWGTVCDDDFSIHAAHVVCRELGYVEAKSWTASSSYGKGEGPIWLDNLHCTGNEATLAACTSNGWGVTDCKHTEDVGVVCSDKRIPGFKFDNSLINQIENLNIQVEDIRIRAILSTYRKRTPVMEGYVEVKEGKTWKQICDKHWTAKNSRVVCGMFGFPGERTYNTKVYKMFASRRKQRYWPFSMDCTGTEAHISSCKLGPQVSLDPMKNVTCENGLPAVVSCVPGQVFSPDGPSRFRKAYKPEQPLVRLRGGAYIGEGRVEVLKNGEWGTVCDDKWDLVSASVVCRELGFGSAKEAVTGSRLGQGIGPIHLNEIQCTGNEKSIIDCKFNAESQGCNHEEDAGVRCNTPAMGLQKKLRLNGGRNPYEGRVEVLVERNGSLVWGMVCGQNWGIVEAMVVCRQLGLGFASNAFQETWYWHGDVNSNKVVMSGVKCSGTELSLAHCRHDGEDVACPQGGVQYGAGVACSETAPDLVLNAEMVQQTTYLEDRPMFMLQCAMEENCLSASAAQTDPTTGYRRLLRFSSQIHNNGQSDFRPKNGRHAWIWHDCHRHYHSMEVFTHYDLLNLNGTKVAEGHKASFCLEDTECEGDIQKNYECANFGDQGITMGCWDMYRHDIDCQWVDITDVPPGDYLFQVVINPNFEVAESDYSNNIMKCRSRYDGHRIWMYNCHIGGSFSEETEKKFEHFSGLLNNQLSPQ

[4] = target: T3, Lysyl oxidase homolog 2 (Homo sapiens); test: (§2) Inhibition of recombinant human LOXL2 expressed in human whole blood assessed as reduction of H2O2 production from oxidative deamination of DAP preincubated for 2 hrs followed by substrate addition measured every 2 mins for 1 hr by amplex red reagent-based fluorescence assay
Lysyl oxidase homolog 2 [5] = target: T4, Lysyl oxidase homolog 2 (Homo sapiens, UniProt Q9Y4K0); test: as §2
T4 sequence (Q9Y4K0 whole entry): T3 sequence (whole entry)

Lysyl oxidase homolog 2 [6] = target: T4, Lysyl oxidase homolog 2; test: Inhibition of human LOXL2 expressed in CHO cells assessed as reduction of H2O2 production from oxidative deamination of DAP preincubated for 2 hrs followed by substrate addition measured every 2 mins for 1 hr by amplex red reagent-based fluorescence assay; type: cell-based
[7] = Cmax in C57BL/6 mouse plasma at 30 mg/kg, po by LC-MS/MS analysis; type: ADME, organism-based; set-up: dose 30 mg/kg, route oral
Procedure, shortened: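 Normal C57BL/6 mice, n = 3 per time point, received a single oral 30 mg/kg dose formulated in 0.5% methylcellulose.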

Mus musculus = test: Toxicity in C57BL/6 mouse assessed as body weight loss at 3 to 60 mg/kg, po qd administered 15 days starting 1 day prior to bleomycin instillation; type: organism-based; conditions: in vivo
MAO-A = target: T5, MAO-A (Homo sapiens, UniProt P21397); test: Inhibition of recombinant human MAO-A assessed as reduction of H2O2 production from oxidative deamination of tyramine at 10 uM preincubated for 2 hrs followed by substrate addition; conditions: probe tyramine
T5 sequence (P21397 whole entry): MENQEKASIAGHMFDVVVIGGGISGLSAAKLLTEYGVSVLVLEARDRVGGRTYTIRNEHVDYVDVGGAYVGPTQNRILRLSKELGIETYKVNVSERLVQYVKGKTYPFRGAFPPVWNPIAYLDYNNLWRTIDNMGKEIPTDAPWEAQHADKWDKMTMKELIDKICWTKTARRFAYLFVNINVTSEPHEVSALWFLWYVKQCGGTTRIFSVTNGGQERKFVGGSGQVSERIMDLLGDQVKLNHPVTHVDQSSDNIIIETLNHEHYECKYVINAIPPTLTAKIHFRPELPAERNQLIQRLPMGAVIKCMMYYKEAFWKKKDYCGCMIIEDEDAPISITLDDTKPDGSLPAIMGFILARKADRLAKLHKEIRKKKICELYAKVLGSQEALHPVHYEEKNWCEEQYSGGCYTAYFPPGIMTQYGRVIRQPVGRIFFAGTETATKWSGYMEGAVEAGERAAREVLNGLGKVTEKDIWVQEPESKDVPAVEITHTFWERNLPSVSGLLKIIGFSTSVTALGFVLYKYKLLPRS
Procedure, shortened: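 Purified recombinant human MAO-A (tyramine substrate) or MAO-B (benzylamine substrate) was preincubated with compound for 2 h. Percent inhibition was calculated against vehicle and enzyme-free controls.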

Cl.NCc1cc(Oc2cccc(C(=O)N3C[C@@H](O)[C@H](F)C3)c2)nc(C(F)(F)F)c1 (racemic)
IC50 (Lysyl oxidase homolog 2 [1]): 860 nM | IC90 [2]: 5600 nM | inhibition [3]: 97% | IC90 [4]: 5400 nM | IC50 (Lysyl oxidase homolog 2 [5]): 870 nM | IC50 (Lysyl oxidase homolog 2 [6]): 78 nM | Cmax [7]: 3.09 µM | Activity (Mus musculus): < 5% | inhibition at 2 h, 10 µM (MAO-A): < 10%
